Test results from ChEMBL document CHEMBL4346742, “The parmodulin NRD-21 is an allosteric inhibitor of PAR1 Gq signaling with improved anti-inflammatory activity and stability” (Bioorg Med Chem, 2019).
Values after ≈ are worked out from the molar mass of the structure shown. Active and inactive are the calls of the source. The rule behind the calls is not given here.

Target: Translocator protein (Rattus norvegicus) (UniProt P16257)
Assay: Inhibition of rat PBR at 10 uM
Conditions: not given

Chain of Translocator protein (Rattus norvegicus) (P16257 whole entry, looked up): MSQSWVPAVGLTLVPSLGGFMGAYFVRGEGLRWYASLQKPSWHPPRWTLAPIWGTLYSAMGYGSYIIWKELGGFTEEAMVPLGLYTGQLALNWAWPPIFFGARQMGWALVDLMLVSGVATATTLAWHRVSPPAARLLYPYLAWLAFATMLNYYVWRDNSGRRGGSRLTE

Structure (SMILES)	inhibition [%]
CCCC(=O)Nc1cccc(NC(=O)c2ccccc2Br)c1	84
O=C(Nc1cccc(NC(=O)c2ccccc2Br)c1)c1cnco1	67

Target: T1, Proteinase-activated receptor 1 (Homo sapiens, UniProt P25116)
T1 sequence (P25116 whole entry): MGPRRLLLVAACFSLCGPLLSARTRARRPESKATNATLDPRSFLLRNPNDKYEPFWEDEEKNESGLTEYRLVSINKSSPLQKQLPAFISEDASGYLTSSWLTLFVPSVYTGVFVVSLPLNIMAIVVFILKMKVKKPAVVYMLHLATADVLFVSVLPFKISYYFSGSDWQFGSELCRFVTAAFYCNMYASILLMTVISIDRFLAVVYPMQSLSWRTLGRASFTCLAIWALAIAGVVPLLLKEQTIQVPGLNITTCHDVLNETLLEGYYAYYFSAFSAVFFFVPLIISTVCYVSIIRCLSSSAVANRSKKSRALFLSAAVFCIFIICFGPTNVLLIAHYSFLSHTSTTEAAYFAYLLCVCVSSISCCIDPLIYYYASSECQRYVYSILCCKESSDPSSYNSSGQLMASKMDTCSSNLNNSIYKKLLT
Assay: Negative allosteric modulation of PAR1 in human EAhy926 cells assessed as reduction in TFLLRN-NH2-induced intracellular calcium mobilization incubated for 15 mins followed by TFLLRN-NH2 addition by Fluo-4-AM dye based fluorescence assay
Assay type: functional, cell-based
Conditions: read-out: IC50
In short: (§1)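 Adherent EA.hy926 endothelial cells in 96-well format, intracellular Ca2+ mobilization triggered by PAR1 agonist TFLLRN-NH2 at 5 µM; single-point % inhibition at 10 µM (n = 4 wells, SEM); 7-point concentration-response curves, 3 wells per concentration, pIC50 from 4-variable non-linear regression; average IC50 ± SEM over independent assays.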

Structure (SMILES)	IC50 [nM]
O=C(CC(F)(F)F)Nc1cccc(NC(=O)c2ccccc2Br)c1	380
CCCNC(=O)c1cccc(NC(=O)c2ccccc2Br)c1	220
O=C(Nc1cccc(NC(=O)c2ccccc2Br)c1)c1ccco1	320
CCCC(=O)Nc1cccc(NC(=O)c2ccccc2Br)c1	570
O=C(Nc1cccc(NC(=O)c2ccccc2Br)c1)c1cnco1	370
O=C(Nc1cccc(NC(=O)c2ccccc2Br)c1)c1cocn1	420

Same assay, conditions: read-out: pIC50 (converted)

Structure (SMILES)	IC50 [nM]
C#CCCC(=O)Nc1cccc(NC(=O)c2ccccc2Br)c1	> 10000

Target: T2, Proteinase-activated receptor 1 (Homo sapiens) (UniProt P25116)
T2 sequence (whole entry): T1 sequence (P25116 whole entry)
Assay: Negative allosteric modulation of PAR1 in human EAhy926 cells assessed as reduction in TFLLRN-NH2-induced intracellular calcium mobilization at 10 uM incubated for 15 mins followed by TFLLRN-NH2 addition by Fluo-4-AM dye based fluorescence assay relative to control
Assay type: functional, cell-based
Conditions: not given
In short: as §1

Structure (SMILES)	inhibition [%]
O=C(CC(F)(F)F)Nc1cccc(NC(=O)c2ccccc2Br)c1	88
COC(C)C(=O)Nc1cccc(NC(=O)c2ccccc2Br)c1 (stereo not given)	58
CCCNCc1cccc(NC(=O)c2ccccc2Br)c1	17
NC(=O)CC(=O)Nc1cccc(NC(=O)c2ccccc2Br)c1	36
O=C(Nc1cccc(NC(=O)[C@@H]2CCCN2)c1)c1ccccc1Br	4
CN(C)CC(=O)Nc1cccc(NC(=O)c2ccccc2Br)c1	3
CC(C)[C@@H](O)C(=O)Nc1cccc(NC(=O)c2ccccc2Br)c1	25
CC(C)CC(=O)Nc1cccc(NC(=O)c2ccccc2Br)c1	82
CC(C)(C)OC(=O)N1CCC[C@H]1C(=O)Nc1cccc(NC(=O)c2ccccc2Br)c1	-8
O=C(Nc1cccc(NC(=O)C2CCOC2)c1)c1ccccc1Br (stereo not given)	44
CCCCC(=O)Nc1cccc(NC(=O)c2ccccc2Br)c1	23
CCCNC(=O)c1cccc(NC(=O)c2ccccc2Br)c1	63
CCC(O)C(=O)Nc1cccc(NC(=O)c2ccccc2Br)c1 (stereo not given)	21
O=C(Nc1cccc(NC(=O)c2ccccc2Br)c1)c1ccco1	92
O=C(Nc1cccc(NC(=O)c2ccccc2Br)c1)c1cnco1	90
O=C(Nc1cccc(NC(=O)c2ccccc2Br)c1)c1cocn1	82

Target: T2, Proteinase-activated receptor 1 (Homo sapiens)
Assay: Negative allosteric modulation of PAR1 in human EAhy926 cells assessed as reduction in TFLLRN-NH2-induced intracellular calcium mobilization at 31.6 uM incubated for 15 mins followed by TFLLRN-NH2 addition by Fluo-4-AM dye based fluorescence assay relative to control
Assay type: functional, cell-based
Conditions: not given

Structure (SMILES)	inhibition [%]
O=C(Nc1cccc(NC(=O)c2ccccc2Br)c1)c1cocn1	50

Target: Proteinase-activated receptor 2 (Homo sapiens) (UniProt P55085)
Sequence (P55085 whole entry): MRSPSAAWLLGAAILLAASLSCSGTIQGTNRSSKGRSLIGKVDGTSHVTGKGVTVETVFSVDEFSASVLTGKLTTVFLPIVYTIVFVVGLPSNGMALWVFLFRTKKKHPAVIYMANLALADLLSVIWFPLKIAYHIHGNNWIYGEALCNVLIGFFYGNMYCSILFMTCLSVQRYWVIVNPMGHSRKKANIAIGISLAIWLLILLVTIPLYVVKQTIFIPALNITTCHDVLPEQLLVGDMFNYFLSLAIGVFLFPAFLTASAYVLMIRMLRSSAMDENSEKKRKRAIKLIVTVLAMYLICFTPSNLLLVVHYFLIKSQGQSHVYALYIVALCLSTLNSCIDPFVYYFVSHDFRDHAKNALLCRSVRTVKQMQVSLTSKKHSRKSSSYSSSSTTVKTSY
Assay: Negative allosteric modulation of PAR2 in human EAhy926 cells assessed as reduction in SLIGKV-NH2-induced intracellular calcium mobilization at 0.316 to 10 uM incubated for 15 mins followed by TFLLRN-NH2 addition by Fluo-4-AM dye based fluorescence assay relative to control
Assay type: functional, cell-based
Conditions: not given

Structure (SMILES)	inhibition
O=C(CC(F)(F)F)Nc1cccc(NC(=O)c2ccccc2Br)c1	inactive
O=C(Nc1cccc(NC(=O)c2ccccc2Br)c1)c1ccco1	inactive
CCCC(=O)Nc1cccc(NC(=O)c2ccccc2Br)c1	inactive
O=C(Nc1cccc(NC(=O)c2ccccc2Br)c1)c1cnco1	inactive
O=C(Nc1cccc(NC(=O)c2ccccc2Br)c1)c1cocn1	inactive

Target: T2, Proteinase-activated receptor 1 (Homo sapiens)
Assay: Reversible inhibition of PAR1 in human EAhy926 cells assessed as reduction in TFLLRN-NH2-induced intracellular calcium mobilization at 10 uM incubated for 15 mins and washed in buffer followed by TFLLRN-NH2 addition by Fluo-4-AM dye based fluorescence assay relative to control
Assay type: functional, cell-based
Conditions: not given

Structure (SMILES)	inhibition
O=C(CC(F)(F)F)Nc1cccc(NC(=O)c2ccccc2Br)c1	Active
O=C(Nc1cccc(NC(=O)c2ccccc2Br)c1)c1ccco1	Active
CCCC(=O)Nc1cccc(NC(=O)c2ccccc2Br)c1	Active
O=C(Nc1cccc(NC(=O)c2ccccc2Br)c1)c1cnco1	Active
O=C(Nc1cccc(NC(=O)c2ccccc2Br)c1)c1cocn1	Active

System: not listed separately
Assay: Stability in mouse plasma at 20 uM measured at 4 hrs by LC-MS analysis
Assay type: ADME, cell-free
Conditions: not given
In short: (§2)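 Compound incubated in mouse or human plasma; % parent remaining at 4 h.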

Structure (SMILES)	Stability [%]
O=C(Nc1cccc(NC(=O)c2ccccc2Br)c1)c1cnco1	32

System: not listed separately
Assay: Stability in human plasma at 20 uM measured at 4 hrs by LC-MS analysis
Assay type: ADME, cell-free
Conditions: not given
In short: as §2

Structure (SMILES)	Stability [%]
O=C(Nc1cccc(NC(=O)c2ccccc2Br)c1)c1cnco1	97

System: not listed separately
Assay: Stability in human microsomes for 1 hr
Assay type: ADME, Microsome
Conditions: read-out: Stability
In short: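 Human liver microsomes, % remaining after 1 h.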

Structure (SMILES)	remaining at 1 h [%]
CCCC(=O)Nc1cccc(NC(=O)c2ccccc2Br)c1	99
O=C(Nc1cccc(NC(=O)c2ccccc2Br)c1)c1cnco1	99

Target: Beta-1 adrenergic receptor (Homo sapiens) (UniProt P08588)
Sequence (P08588 whole entry, looked up): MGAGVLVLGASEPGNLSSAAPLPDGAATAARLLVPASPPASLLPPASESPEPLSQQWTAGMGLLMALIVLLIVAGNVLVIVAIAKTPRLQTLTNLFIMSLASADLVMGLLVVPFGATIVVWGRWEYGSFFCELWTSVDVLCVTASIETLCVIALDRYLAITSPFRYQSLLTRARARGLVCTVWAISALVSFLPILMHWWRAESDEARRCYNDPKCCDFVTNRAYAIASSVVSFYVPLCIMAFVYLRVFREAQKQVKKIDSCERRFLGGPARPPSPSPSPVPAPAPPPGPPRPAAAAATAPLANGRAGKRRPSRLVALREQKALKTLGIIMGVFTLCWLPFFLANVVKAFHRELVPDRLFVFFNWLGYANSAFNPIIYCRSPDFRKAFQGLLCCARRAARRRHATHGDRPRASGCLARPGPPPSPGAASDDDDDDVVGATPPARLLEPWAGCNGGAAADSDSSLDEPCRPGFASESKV
Assay: Inhibition of beta1 adrenoceptor (unknown origin) at 10 uM by radio ligand binding assay
Conditions: not given

Structure (SMILES)	inhibition [%]
CCCC(=O)Nc1cccc(NC(=O)c2ccccc2Br)c1	49

Target: Beta-3 adrenergic receptor (Homo sapiens) (UniProt P13945)
Sequence (P13945 whole entry, looked up): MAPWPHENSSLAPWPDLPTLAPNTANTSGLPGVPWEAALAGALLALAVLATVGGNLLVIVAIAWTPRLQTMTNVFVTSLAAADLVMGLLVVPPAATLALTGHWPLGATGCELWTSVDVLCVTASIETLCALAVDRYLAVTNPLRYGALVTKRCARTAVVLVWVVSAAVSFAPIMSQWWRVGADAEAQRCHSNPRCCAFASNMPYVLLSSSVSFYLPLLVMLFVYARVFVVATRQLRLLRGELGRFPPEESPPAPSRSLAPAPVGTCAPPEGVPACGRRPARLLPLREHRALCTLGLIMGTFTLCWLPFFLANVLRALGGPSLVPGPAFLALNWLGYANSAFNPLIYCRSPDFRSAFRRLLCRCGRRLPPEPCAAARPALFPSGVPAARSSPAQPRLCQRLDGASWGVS
Assay: Inhibition of beta3 adrenoceptor (unknown origin) at 10 uM by radio ligand binding assay
Conditions: not given

Structure (SMILES)	inhibition [%]
CCCC(=O)Nc1cccc(NC(=O)c2ccccc2Br)c1	32

Target: Sodium-dependent noradrenaline transporter (Homo sapiens) (UniProt P23975)
Sequence (P23975 whole entry): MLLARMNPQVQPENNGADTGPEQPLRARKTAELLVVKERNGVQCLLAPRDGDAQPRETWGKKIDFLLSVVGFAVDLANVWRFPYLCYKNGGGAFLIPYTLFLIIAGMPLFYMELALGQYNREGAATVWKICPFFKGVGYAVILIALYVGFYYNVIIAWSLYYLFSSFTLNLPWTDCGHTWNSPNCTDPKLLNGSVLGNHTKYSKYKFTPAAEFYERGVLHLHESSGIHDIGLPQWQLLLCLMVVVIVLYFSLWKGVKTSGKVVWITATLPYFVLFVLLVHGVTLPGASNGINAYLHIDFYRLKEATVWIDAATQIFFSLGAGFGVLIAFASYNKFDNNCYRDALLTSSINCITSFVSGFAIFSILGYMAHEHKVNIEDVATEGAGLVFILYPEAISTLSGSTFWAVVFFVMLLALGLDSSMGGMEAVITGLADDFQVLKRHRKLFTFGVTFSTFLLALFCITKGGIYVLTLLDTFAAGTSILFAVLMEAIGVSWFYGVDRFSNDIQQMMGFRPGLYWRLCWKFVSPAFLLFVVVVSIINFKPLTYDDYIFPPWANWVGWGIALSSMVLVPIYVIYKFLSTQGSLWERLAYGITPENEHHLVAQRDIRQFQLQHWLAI
Assay: Inhibition of NET receptor (unknown origin) at 10 uM
Conditions: not given

Structure (SMILES)	inhibition [%]
O=C(Nc1cccc(NC(=O)c2ccccc2Br)c1)c1cnco1	31

System: HepG2
Assay: Cytotoxicity against human HepG2 cells assessed as reduction in cell viability
Assay type: cell-based
Conditions: not given
In short: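 Human HepG2 cells; cytotoxicity reported as CC50.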

Structure (SMILES)	CC50 [µM]
CCCC(=O)Nc1cccc(NC(=O)c2ccccc2Br)c1	> 150
O=C(Nc1cccc(NC(=O)c2ccccc2Br)c1)c1cnco1	> 150

System: not listed separately
Assay: Solubility in 2.5% DMSO
Assay type: physicochemical
Conditions: not given
In short: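 Kinetic aqueous solubility assay with 2.5% DMSO.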

Structure (SMILES)	solubility kinetic [µM]
CCCC(=O)Nc1cccc(NC(=O)c2ccccc2Br)c1	24 (≈ 8.67 µg/mL)
O=C(Nc1cccc(NC(=O)c2ccccc2Br)c1)c1cnco1	17 (≈ 6.57 µg/mL)

Target: T2, Proteinase-activated receptor 1 (Homo sapiens)
Assay: Negative allosteric modulation of PAR1 in human EAhy926 cells assessed as reduction in TFLLRN-NH2-induced intracellular calcium mobilization incubated for 15 mins followed by TFLLRN-NH2 addition by Fluo-4-AM dye based fluorescence assay relative to control
Assay type: functional, cell-based
Conditions: not given
In short: as §1

Structure (SMILES)	inhibition [%]
CCCNC(=O)c1cccc(NC(=O)c2ccccc2Br)c1	50

System: not listed separately
Assay: Stability in mouse plasma at 10 uM measured at 4 hrs by LC-MS analysis
Assay type: ADME, cell-free
Conditions: not given
In short: as §2

Structure (SMILES)	Stability [%]
CCCC(=O)Nc1cccc(NC(=O)c2ccccc2Br)c1	< 1

System: not listed separately
Assay: Stability in human plasma at 10 uM measured at 4 hrs by LC-MS analysis
Assay type: ADME, cell-free
Conditions: not given
In short: as §2

Structure (SMILES)	Stability [%]
CCCC(=O)Nc1cccc(NC(=O)c2ccccc2Br)c1	79

System: HUVEC (human)
Assay: Antiinflammatory activity in human HUVEC cells assessed as inhibition of TNFalpha-induced TF expression at 10 uM preincubated for 1 hr followed by TNFalpha addition and measured after 3 hrs by qPCR analysis
Conditions: not given

Structure (SMILES)	inhibition
CCCC(=O)Nc1cccc(NC(=O)c2ccccc2Br)c1	Active
O=C(Nc1cccc(NC(=O)c2ccccc2Br)c1)c1cnco1	Active

System: Platelet
Assay: Antiplatelet activity in human washed platelets assessed as inhibition of SFLLRN-NH2-induced platelet aggregation at 10 uM incubated for 2 mins followed by SFLLRN-NH2 addition and monitored for 5 mins by lumi-aggregometery
Conditions: not given

Structure (SMILES)	inhibition at 10 µM [%]
CCCC(=O)Nc1cccc(NC(=O)c2ccccc2Br)c1	100
O=C(Nc1cccc(NC(=O)c2ccccc2Br)c1)c1cnco1	100

Target: T2, Proteinase-activated receptor 1 (Homo sapiens)
Assay: Negative allosteric modulation of PAR1 in human EAhy926 cells assessed as reduction in TFLLRN-NH2-induced intracellular calcium mobilization at 0.0316 to 3.16 uM incubated for 15 mins followed by TFLLRN-NH2 addition by Fluo-4-AM dye based fluorescence assay relative to control
Conditions: not given

Structure (SMILES)	inhibition
O=C(Nc1cccc(NC(=O)c2ccccc2Br)c1)c1cnco1	Active
